Reference: ChEMBL document CHEMBL4689842, “EUbOPEN Chemogenomics Library wave 1” (2021)
Where “and” joins values, the source holds several entries; their conditions need not be identical. Equal values may be shown once.

Tested on: HEK-293T
Test: Multiplex assay against HEK293T;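 on Population Tubulin-Different-Phenotype (%): share of the cells with healthy nuclei that show this phenotype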
Type: toxicity, cell-based
Conditions: human
Outline: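 Values for tubulin, mitochondrial-mass and membrane-permeability phenotypes are per cents of cells with healthy nuclei. These cells were identified by CellPathfinder machine-learning gating of live cells that had been stained at seeding with Hoechst33342, BioTracker Green Microtubule Cytoskeleton Dye, MitoTracker Red and Annexin V Alexa Fluor 680 and imaged on a CQ1 microscope at 37°C and 5% CO2 after compound addition. The gating first set Hoechst high-intensity objects apart from normal cells, then split normal cells into healthy, pyknosed or fragmented nuclei, and pyknosed cells into mitotic or apoptotic.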

[1] = 12 h, 10 µM, compound concentration 10 uM, replicate 1
[2] = 12 h, 10 µM, compound concentration 10 uM, replicate 2
[3] = 24 h, 10 µM, compound concentration 10 uM, replicate 1
[4] = 24 h, 10 µM, compound concentration 10 uM, replicate 2
[5] = 12 h, 1 µM, compound concentration 1 uM, replicate 1
[6] = 12 h, 1 µM, compound concentration 1 uM, replicate 2
[7] = 24 h, 1 µM, compound concentration 1 uM, replicate 1
[8] = 24 h, 1 µM, compound concentration 1 uM, replicate 2
[9] = 48 h, 1 µM, compound concentration 1 uM, replicate 1
[10] = 48 h, 1 µM, compound concentration 1 uM, replicate 2
[11] = 48 h, 10 µM, compound concentration 10 uM, replicate 1
[12] = 48 h, 10 µM, compound concentration 10 uM, replicate 2

## CNCc1ccccc1-c1csc([C@@H](C)Nc2nc(C)nc3cc(OC)c(OC)cc23)c1 [BAY-293]
[1]
  Population Apoptotic (%): 19% and 47%
  Population Fragmented Nuclei (%): 20% and 21%
  Population Healthy Nuclei (%): 45% and 17%
  Population Hoechst High Intensity Objects (%): 16% and 22%
  Population Membrane Permeable-Phenotype (%): 29% and 15%
  Population Mitochondria Different-Phenotype (%): 18% and 54%
  Population Mitotic Cells (%): 80% and 52%
  Population Normal (%): 83% and 77%
  Population Pyknosed Nuclei (%): 34% and 61%
  Population Tubulin-Different-Phenotype (%): 80% and 65%
  Total Cell Count: 581 and 619
[2]
  Population Fragmented Nuclei (%): 5% and 2%
  Population Healthy Nuclei (%): 80% and 57%
  Population Hoechst High Intensity Objects (%): 3% and 9%
  Population Membrane Permeable-Phenotype (%): 7%
  Population Mitotic Cells (%): 91% and 65%
  Population Normal (%): 96% and 90%
  Population Pyknosed Nuclei (%): 14% and 40%
  Population Tubulin-Different-Phenotype (%): 95% and 92%
  Total Cell Count: 1447 and 918
[3]
  Population Apoptotic (%): 55% and 23%
  Population Fragmented Nuclei (%): 28% and 17%
  Population Hoechst High Intensity Objects (%): 25% and 13%
  Population Membrane Permeable-Phenotype (%): 17% and 36%
  Population Mitochondria Different-Phenotype (%): 45% and 16%
  Population Mitotic Cells (%): 44% and 76%
  Population Normal (%): 74% and 86%
  Population Tubulin-Different-Phenotype (%): 59% and 89%
  Total Cell Count: 668 and 627
[4]
  Population Fragmented Nuclei (%): 5% and 15%
  Population Healthy Nuclei (%): 46% and 79%
  Population Mitotic Cells (%): 53% and 94%
  Population Normal (%): 89% and 96%
  Population Tubulin-Different-Phenotype (%): 73% and 82%
  Total Cell Count: 918 and 2344

## COc1ccc(-c2ccc3ncc4c(c3c2)n(-c2ccc(N3CCNCC3)c(C(F)(F)F)c2)c(=O)n4C)cn1.O=C(O)/C=C\C(=O)O [BGT-226]
[5]
  Population Apoptotic (%): 70%
  Population Fragmented Nuclei (%): 22%
  Population Healthy Nuclei (%): 2%
  Population Hoechst High Intensity Objects (%): 25%
  Population Mitochondria Different-Phenotype (%): 87%
  Population Mitotic Cells (%): 29%
  Population Normal (%): 74%
  Population Pyknosed Nuclei (%): 74%
  Population Tubulin-Different-Phenotype (%): 87%
  Total Cell Count: 358
[6]
  Population Apoptotic (%): 78%
  Population Fragmented Nuclei (%): 8%
  Population Healthy Nuclei (%): 6%
  Population Hoechst High Intensity Objects (%): 10%
  Population Membrane Permeable-Phenotype (%): 0%
  Population Mitochondria Different-Phenotype (%): 100%
  Population Mitotic Cells (%): 21%
  Population Normal (%): 89%
  Population Pyknosed Nuclei (%): 84%
  Population Tubulin-Different-Phenotype (%): 90%
  Total Cell Count: 162
[1]
  Population Apoptotic (%): 72%
  Population Fragmented Nuclei (%): 28%
  Population Healthy Nuclei (%): 0%
  Population Hoechst High Intensity Objects (%): 28%
  Population Membrane Permeable-Phenotype (%): 50%
  Population Mitochondria Different-Phenotype (%): 50%
  Population Mitotic Cells (%): 27%
  Population Normal (%): 71%
  Population Pyknosed Nuclei (%): 70%
  Population Tubulin-Different-Phenotype (%): 100%
  Total Cell Count: 306
[2]
  Population Apoptotic (%): 96%
  Population Fragmented Nuclei (%): 51%
  Population Healthy Nuclei (%): 7%
  Population Hoechst High Intensity Objects (%): 45%
  Population Membrane Permeable-Phenotype (%): 11%
  Population Mitochondria Different-Phenotype (%): 16%
  Population Mitotic Cells (%): 3%
  Population Normal (%): 54%
  Population Pyknosed Nuclei (%): 41%
  Population Tubulin-Different-Phenotype (%): 66%
  Total Cell Count: 454
[7]
  Population Apoptotic (%): 70%
  Population Fragmented Nuclei (%): 27%
  Population Healthy Nuclei (%): 2%
  Population Hoechst High Intensity Objects (%): 20%
  Population Membrane Permeable-Phenotype (%): 12%
  Population Mitochondria Different-Phenotype (%): 75%
  Population Mitotic Cells (%): 29%
  Population Normal (%): 79%
  Population Pyknosed Nuclei (%): 69%
  Population Tubulin-Different-Phenotype (%): 75%
  Total Cell Count: 358
[8]
  Population Apoptotic (%): 84%
  Population Fragmented Nuclei (%): 9%
  Population Healthy Nuclei (%): 9%
  Population Hoechst High Intensity Objects (%): 8%
  Population Membrane Permeable-Phenotype (%): 7%
  Population Mitochondria Different-Phenotype (%): 92%
  Population Mitotic Cells (%): 15%
  Population Normal (%): 91%
  Population Pyknosed Nuclei (%): 81%
  Population Tubulin-Different-Phenotype (%): 92%
  Total Cell Count: 169
[3]
  Population Apoptotic (%): 77%
  Population Fragmented Nuclei (%): 38%
  Population Healthy Nuclei (%): 0%
  Population Hoechst High Intensity Objects (%): 35%
  Population Membrane Permeable-Phenotype (%): 0%
  Population Mitochondria Different-Phenotype (%): 0%
  Population Mitotic Cells (%): 22%
  Population Normal (%): 64%
  Population Pyknosed Nuclei (%): 61%
  Population Tubulin-Different-Phenotype (%): 0%
  Total Cell Count: 317
[4]
  Population Apoptotic (%): 98%
  Population Fragmented Nuclei (%): 48%
  Population Healthy Nuclei (%): 15%
  Population Hoechst High Intensity Objects (%): 46%
  Population Membrane Permeable-Phenotype (%): 25%
  Population Mitochondria Different-Phenotype (%): 28%
  Population Mitotic Cells (%): 1%
  Population Normal (%): 53%
  Population Pyknosed Nuclei (%): 35%
  Population Tubulin-Different-Phenotype (%): 77%
  Total Cell Count: 422
[9]
  Population Apoptotic (%): 74%
  Population Fragmented Nuclei (%): 38%
  Population Healthy Nuclei (%): 1%
  Population Hoechst High Intensity Objects (%): 21%
  Population Membrane Permeable-Phenotype (%): 0%
  Population Mitochondria Different-Phenotype (%): 100%
  Population Mitotic Cells (%): 25%
  Population Normal (%): 78%
  Population Pyknosed Nuclei (%): 60%
  Population Tubulin-Different-Phenotype (%): 100%
  Total Cell Count: 380
[10]
  Population Apoptotic (%): 84%
  Population Fragmented Nuclei (%): 10%
  Population Healthy Nuclei (%): 18%
  Population Hoechst High Intensity Objects (%): 11%
  Population Membrane Permeable-Phenotype (%): 3%
  Population Mitochondria Different-Phenotype (%): 88%
  Population Mitotic Cells (%): 15%
  Population Normal (%): 88%
  Population Pyknosed Nuclei (%): 71%
  Population Tubulin-Different-Phenotype (%): 85%
  Total Cell Count: 166
[11]
  Population Apoptotic (%): 85%
  Population Fragmented Nuclei (%): 45%
  Population Healthy Nuclei (%): 0%
  Population Hoechst High Intensity Objects (%): 42%
  Population Membrane Permeable-Phenotype (%): 0%
  Population Mitochondria Different-Phenotype (%): 0%
  Population Mitotic Cells (%): 14%
  Population Normal (%): 57%
  Population Pyknosed Nuclei (%): 54%
  Population Tubulin-Different-Phenotype (%): 0%
  Total Cell Count: 360
[12]
  Population Apoptotic (%): 98%
  Population Fragmented Nuclei (%): 53%
  Population Healthy Nuclei (%): 22%
  Population Hoechst High Intensity Objects (%): 44%
  Population Membrane Permeable-Phenotype (%): 14%
  Population Mitochondria Different-Phenotype (%): 48%
  Population Mitotic Cells (%): 1%
  Population Normal (%): 55%
  Population Pyknosed Nuclei (%): 24%
  Population Tubulin-Different-Phenotype (%): 75%
  Total Cell Count: 397
